Screening data: PubChem, several laboratories
A selection: hits, their analogues and other compounds. The true share with any hit is near 2.6%.
SENP7 inh = inhibitors of human SENP7 protease; AID 434973; inhibition, % at 5 µM; recombinant SENP7, Z-RLRGG-aminoluciferin luminescence, 40 min; actives 1.5% (n = 330,000);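 active means inhibition above about 50% at the single test dose, limit read from the data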;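 further: plate controls were DMSO with enzyme for no effect and no enzyme buffer wells for full effect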
Target sequence (Q9BQF6 706-1050 limits assumed): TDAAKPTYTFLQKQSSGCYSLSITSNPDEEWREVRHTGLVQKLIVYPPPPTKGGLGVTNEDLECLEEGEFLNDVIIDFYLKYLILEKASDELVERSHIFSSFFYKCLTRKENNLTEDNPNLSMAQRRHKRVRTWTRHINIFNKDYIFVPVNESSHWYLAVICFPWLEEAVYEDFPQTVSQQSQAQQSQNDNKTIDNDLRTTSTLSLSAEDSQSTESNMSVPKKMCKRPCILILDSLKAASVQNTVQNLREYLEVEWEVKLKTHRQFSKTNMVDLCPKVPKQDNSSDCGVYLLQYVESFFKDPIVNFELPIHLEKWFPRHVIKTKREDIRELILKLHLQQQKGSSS
Platelet DG rel = modulates dense granule release in human platelets; human platelet-rich plasma, SFLLRN dense granule ATP release, luminescence; inhibition, %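 (compounds screened at 7.5 µM in platelet-rich plasma)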; actives 0.22% (n = 300,000); AID 1663;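 active means mean replicate score, as percent of positive control, at or above 50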
SENP1 inh = blocks the human SENP1 SUMO protease catalytic domain; Q9P0U3; AID 624204; recombinant SENP1 catalytic domain, CyPet-SUMO1-YPet FRET cleavage; actives 0.21% (n = 360,000); inhibition, % at 10 µM;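 active means inhibition at least 30% at 10 µM, raw YFP signal under a set limit, fluorescence ratio 0.5 to 1.5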;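 further: 0% = enzyme with DMSO and 100% = no enzyme wells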
Target sequence (Q9P0U3 419-644 limits assumed): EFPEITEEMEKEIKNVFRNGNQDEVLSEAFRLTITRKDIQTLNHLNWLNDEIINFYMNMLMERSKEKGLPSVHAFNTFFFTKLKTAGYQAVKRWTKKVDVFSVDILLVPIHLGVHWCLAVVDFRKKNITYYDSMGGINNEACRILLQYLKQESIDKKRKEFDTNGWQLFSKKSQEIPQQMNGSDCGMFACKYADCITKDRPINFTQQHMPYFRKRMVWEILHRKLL
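system = hSENP1 catalytic domain, recombinant | reagent = SFCypet-SUMO1-SFYpet substrate at 25 nM | doses = one dose per compound, 10 µM, 0.5% DMSO | incubation = enzyme reaction for 50 min at room temperature, dark | measured by = FRET, CFP and YFP emission | controls = no-enzyme low, enzyme-DMSO high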
SENP8 block-1 = SENP8 protease inhibition; purified SENP8, Z-RLRGG-aminoluciferin cleavage, luminescence; inhibition, % at 10 µM; actives 1.2% (n = 330,000); in the data active means inhibition above about 50%
SENP6 inh = SENP6 protease inhibition | inhibition, % at 10 µM | AID 2599 | Recombinant SENP6 catalytic domain, aminoluciferin luminescence | Q9GZR1 | actives 1.8% (n = 330,000);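 active means inhibition above about 50% at the single tested dose, limit read from the data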;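 further: plate controls were DMSO wells with enzyme for no effect and DMSO wells lacking enzyme for full effect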
SENP8 block-2 = SENP8 (human) protease inhibition | Q96LD8 | recombinant SENP8, Nedd8 substrate fluorescence | inhibition, % at 20 µM | actives 0.64% (n = 360,000) | AID 602440; in the data active means inhibition mostly above about 40%, no sharp cut-off; inactive means mostly below about 27%
SENP8 conf = confirmation of human SENP8 protease inhibitors; actives 40% (n = 6,200); inhibition, % at 12.5 µM; Recombinant SENP8, Z-RLRGG-aminoluciferin luminescence, 60 min; shares compounds with SENP7 inh;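 active means mean inhibition across replicates above about 50%, limit read from the data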
SENP6 confirm = human SENP6 inhibition, confirmed | shares compounds with SENP7 inh | recombinant SENP6, Z-RLRGG-aminoluciferin luminescence | inhibition, % at 12.5 µM | actives 58% (n = 6,200) | AID 488915
SENP7 conf = human SENP7 inhibition, confirmed | shares compounds with SENP7 inh | recombinant SENP7, Z-RLRGG-aminoluciferin luminescence, 40 min | inhibition, % at 12.5 µM | actives 69% (n = 6,200) | AID 488917
Casp3 select = inhibits human caspase-3 in SENP selectivity test; shares compounds with SENP7 inh; purified caspase-3, Z-DEVD-aminoluciferin luminescence, 60 min; inhibition, % at 12.5 µM; actives 60% (n = 6,200); AID 488918;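 active means mean inhibition above about 50%, limit read from the data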;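 further: plate controls were enzyme with DMSO for no effect and wells without caspase-3 for full effect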
Luc interf = counter-screen for SENP inhibitors: luminescence interference | shares compounds with SENP7 inh | Pre-incubated SENP8/Z-RLRGG-aminoluciferin, luciferase luminescence interference | inhibition, % at 12.5 µM | actives 39% (n = 6,200);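 active means mean inhibition above about 50% when retested at one dose, limit read from the data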;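 further: plate controls were DMSO wells with completed reaction for no effect and substrate without enzyme for full effect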
The depositor's hits bear a star; i = inactive; / = not tested or not shown.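 How the source made its calls, unless noted: active means mean inhibition above about 50% in the one-dose retest (limit read from the data); inactive means the rest.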

SMILES | SENP7 inh | Platelet DG rel | SENP1 inh | SENP8 block-1 | SENP6 inh | SENP8 block-2 | SENP8 conf | SENP6 confirm | SENP7 conf | Casp3 select | Luc interf
COc1cccc(CNc2nc3ccccc3n2CCN2CCCCC2)c1OC | 9 | / | 0 | 1 | -14 | 15 | / | / | / | / | /
Oc1ccc(N=Nc2n[nH]c(-c3ccc(Br)cc3)n2)cc1 | / | 4 | 2 | / | / | 24 | / | / | / | / | /
O=C(Nc1cccnc1)c1cc(-c2ccc(Br)cc2)on1 | 84* | -29 | 1 | 36 | 29 | 15 | 19 | 19 | 31 | 30 | 5
CCOc1ccc(NC(=O)c2ccc(CN3CCc4ccccc4C3)cc2)cc1 | 8 | 9 | 0 | -4 | -11 | 9 | / | / | / | / | /
N#CC1=C2SCN(Cc3ccccc3)CN2C(=O)CC1c1ccccc1F (centres undefined) | 2 | -6 | -104 | 13 | 4 | -48 | / | / | / | / | /
Cc1ccsc1C(=O)OCc1csc(-c2ccccc2)n1 | 99* | -7 | 0 | 96* | 96* | 12 | 96* | 92* | 47 | 94* | 88*
O=C(Nc1nc2ccccc2s1)c1ccc(OCC2CCCO2)cc1 (centres undefined) | 77* | 3 | 0 | 53* | 71* | -155 | 42 | 73* | 93* | 62* | 46
Cc1cc(C=C2C(=O)c3ccccc3C2=O)c(C)n1C | 3 | -7 | -30 | 56* | 66* | 18 | 10 | 37 | 72* | 37 | 7
COc1cccc(/C=C2/SC(=S)N(CCC(=O)N3CCOCC3)C2=O)c1 | 3 | 1 | 0 | 5 | -7 | 26 | / | / | / | / | /
CC(C)(C)c1ccc(/C=C(\C#N)C(=O)NCCN2CCOCC2)cc1 | -4 | -9 | -2 | 3 | -12 | 2 | / | / | / | / | /
CCc1c(C)sc(NC(=O)c2cccs2)c1C#N | -4 | -1 | -5 | -7 | -2 | -94 | / | / | / | / | /
CCc1cc(-c2ccc3c(c2)COc2c4ccccc4nn2-3)on1 | 48 | 29 | -3 | 89* | 81* | -428 | 4 | 89* | 94* | 70* | 20
O=C(Nc1ccc(N2CCN(C(=O)c3cccs3)CC2)cc1)c1ccccc1Cl | 2 | 4 | 2 | -2 | -28 | 9 | / | / | / | / | /
Cc1ccc(C(=O)Nc2cccc3cccnc23)cc1C | 63* | 6 | 2 | 51* | 69* | -7 | 43 | 63* | 86* | 43 | 40
Cc1ccc(SCCC(=O)Nc2ccccc2Br)cc1 | 38 | 1 | 3 | 39 | 58* | 5 | 49 | 44 | 78* | 48 | 51*
O=[N+]([O-])c1cccc(NN=Nc2ccccc2)c1 | 69* | 2 | 3 | 70* | 64* | 25 | 71* | 69* | 88* | 36 | 67*
Cc1ccc(NCc2nc3ccccc3n2C)c(C)c1 | 79* | 14 | 1 | 71* | 76* | 12 | 83* | 83* | 95* | 88* | 85*
CCNC(=S)NNC(=S)NCc1ccccc1 | 5 | 21 | 2 | -3 | -7 | 5 | / | / | / | / | /
COc1cccc(C(=O)NN2c3ccccc3CCc3ccccc32)c1 | / | -3 | 1 | / | / | 13 | / | / | / | / | /
Cc1ccnc(Nc2nc(-c3ccc(Cl)cc3)cs2)c1 | 0 | -1 | 2 | -20 | 26 | 9 | / | / | / | / | /
COc1cc(OC)cc(-c2nc3cc(C)ccc3o2)c1 | 98* | 10 | -1 | 94* | 97* | -39 | 95* | 97* | 101* | 94* | 93*
COc1cc(OC)cc(C(=O)Nn2c(C)nc3ccccc3c2=O)c1 | 0 | -4 | 2 | -6 | -3 | 13 | / | / | / | / | /
Cn1c(-c2ccc3c(c2)OCO3)cc(=O)c2ccccc21 | 0 | -3 | 0 | -9 | -13 | 8 | / | / | / | / | /
O=C(NC1=NCCS1)c1cc2ccccc2o1 | 60* | 12 | 1 | 34 | 53* | 9 | 47 | 48 | 81* | 77* | 58*
Nc1ncccc1OCc1ccc(Cl)c(Cl)c1 | 81* | -3 | 1 | 70* | 75* | 31 | 79* | 79* | 94* | 75* | 81*
SMILES | SENP7 inh | Platelet DG rel | SENP1 inh | SENP8 block-1 | SENP6 inh | SENP8 block-2 | SENP8 conf | SENP6 confirm | SENP7 conf | Casp3 select | Luc interf
Cc1ccc(/C=C(\C#N)c2nc3ccccc3[nH]2)s1 | 84* | -18 | -25 | 13 | 23 | -22 | 40 | 31 | 93* | 74* | 61*
S=C(Nc1cccnc1)Nc1cccc2cnccc12 | 85* | 8 | -1 | 92* | 95* | -55 | 20 | 48 | 28 | 4 | -1
COc1ccc(-c2nn(-c3ccccc3)cc2/C=N/Nc2ccc(S(N)(=O)=O)cc2[N+](=O)[O-])cc1OC | -9 | 1 | 4 | -11 | -13 | 30 | / | / | / | / | /
Cc1cc(C(=O)NN)c2cc(Br)ccc2n1 | 0 | -4 | 1 | -1 | -13 | 12 | / | / | / | / | /
O=C(Nc1ccc(-c2cn3ccccc3n2)cc1)c1ccco1 | 59* | 8 | 0 | 42 | 71* | -43 | 59* | 58* | 85* | 79* | 69*
NC(=O)c1[nH]cnc1N=NN(CCO)Cc1ccccc1 | / | / | 1 | / | / | 10 | / | / | / | / | /
O=C(NCc1ccccc1)/C(=C/c1ccc([N+](=O)[O-])cc1)NC(=O)c1ccco1 | 7 | -4 | 6 | -6 | -18 | 7 | / | / | / | / | /
O=C(Cc1coc(-c2ccc(F)cc2)n1)NC1CCCCC1 | 3 | 2 | 0 | -7 | -17 | 20 | / | / | / | / | /
O=C(Nc1cccnc1)c1cccc(S(=O)(=O)N2CCCCC2)c1 | -1 | 1 | 1 | -4 | -43 | 9 | / | / | / | / | /
CN(c1ccc([N+](=O)[O-])cc1C(N)=O)C1CCCCC1 | 0 | 1 | 0 | -13 | -5 | 15 | / | / | / | / | /
O=C(OCc1ccc(Cl)c(Cl)c1)c1ccccn1 | 69* | -1 | 0 | 51* | 80* | 8 | 71* | 69* | 90* | 71* | 73*
